CAL PDZ FP-1: inhibitors of human CAL PDZ peptide binding. 300,000 tested, 0.92% active. purified CAL PDZ, TMR-peptide fluorescence polarization, 1 h. Q9HD26. inhibition, % at 24.9 µM;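 active means mean inhibition of at least 30% with at least half of replicates also reaching 30%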
miR122 inh: blocks miR-122 activity in Huh7 sensor cells | Huh7 miR-122 Renilla luciferase sensor, 48 h; neutral wells = 0, positive control = 100 | activation (reporter increase), % at 12.5 µM | 340,000 tested, 0.3% active | AID 602342;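 active means mean replicate activation score at least 90 and every replicate individually at or above 90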;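 further: higher luciferase means less miR-122 activity so hits act as miR-122 inhibitors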
SR-BI uptake up: activators of SR-BI mediated HDL lipid uptake. CHO ldlA[mSR-BI] cells, DiI-HDL uptake fluorescence, 3 h; 100 = double the neutral-control signal. AID 504775. 320,000 tested, 0.096% active. activation, % at 12.5 µM;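 active means mean replicate activation of at least 60% and every replicate at or above 60%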
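Material: SR-BI-overexpressing, LDLR-lacking CHO cells; schedule: compound exposure 3 h, 37 °C; reagent: DiI-labelled HDL at 10 µg/mL final; technique: bottom-read fluorescence, 550/595 nm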
ARNT TACC3 PPI: disrupts binding between human ARNT and TACC3. Q9Y6A5. AlphaScreen His-ARNT PAS-B/GST-TACC3 binding, luminescence; TACC3 fragment carries E629A point mutation. inhibition, % at 9.99 µM. 390,000 tested, 0.66% active;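 active means mean inhibition of replicates at least 50% and at least half of replicates each reaching 50%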
CAL PDZ FP-2: inhibitors of human CAL PDZ peptide binding; purified CAL PDZ, TMR-peptide fluorescence polarization, 1 h; inhibition, % at 20 µM; 330,000 tested, 0.02% active; AID 504414;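 active means highest replicate inhibition of at least 40%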
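Read-out basis: mP drop reported as inhibition | Assay system: Tagged CAL PDZ protein CerCALP, purified | Benchmarks: Unlabelled peptide for full inhibition, DMSO wells as neutral | Schedule: 1 h incubation at room temperature before polarization reading | Buffer or medium: Sodium phosphate/NaCl buffer pH 7.4 with TCEP, IgG, Thesit | Doses: Single point, 20 µM | Measured by: Fluorescence polarization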
SR-BI DiI inh: blocks mouse SR-BI lipid uptake from DiI-HDL. Q61009. ldlA[mSR-BI] CHO cells, DiI-HDL uptake fluorescence, 3 h. inhibition, % at 12.5 µM. 320,000 tested, 0.96% active. AID 488896;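 active means mean replicate inhibition of at least 70% and a set share of replicates each scoring 70 or more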
Target sequence (Q61009 whole entry, looked up): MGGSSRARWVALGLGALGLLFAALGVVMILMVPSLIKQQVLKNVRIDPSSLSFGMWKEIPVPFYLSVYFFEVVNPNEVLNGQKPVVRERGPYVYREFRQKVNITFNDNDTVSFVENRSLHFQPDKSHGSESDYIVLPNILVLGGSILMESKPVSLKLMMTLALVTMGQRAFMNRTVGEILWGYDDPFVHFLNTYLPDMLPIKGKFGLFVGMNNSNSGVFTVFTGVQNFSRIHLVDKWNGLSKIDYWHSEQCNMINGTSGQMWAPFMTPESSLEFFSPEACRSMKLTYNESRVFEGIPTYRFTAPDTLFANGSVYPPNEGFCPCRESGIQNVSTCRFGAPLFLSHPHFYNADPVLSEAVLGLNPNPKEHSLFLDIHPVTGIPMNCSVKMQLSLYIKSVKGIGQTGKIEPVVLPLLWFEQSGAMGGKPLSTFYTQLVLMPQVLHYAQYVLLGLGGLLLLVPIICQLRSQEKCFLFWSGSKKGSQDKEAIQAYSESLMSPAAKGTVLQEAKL
Hits are given with their value; [ ] = another dose, or the depositor's remark. Hits are enriched below; roughly 2.1% of the tested compounds scored in any of these assays.

What do the screens show for `COc1ccc(S(=O)(=O)NCc2ccccc2)cc1`?
miR122 inh: 113; SR-BI uptake up: inactive; ARNT TACC3 PPI: inactive; CAL PDZ FP-2: inactive; SR-BI DiI inh: inactive

What do the screens show for `Cc1cccc2sc(NC(=O)c3cc(S(=O)(=O)N(C)C)ccc3N3CCCC3)nc12`?
CAL PDZ FP-1: inactive; miR122 inh: inactive; SR-BI uptake up: inactive; ARNT TACC3 PPI: inactive; CAL PDZ FP-2: inactive; SR-BI DiI inh: 76

Results for COc1cc(NC(=O)CN(C)CCOc2ccccc2)c(C)cc1[N+](=O)[O-] ?
CAL PDZ FP-1: 42; miR122 inh: inactive; SR-BI uptake up: inactive; ARNT TACC3 PPI: inactive; CAL PDZ FP-2: inactive; SR-BI DiI inh: inactive

What do the screens show for `C[C@H]1CN([C@@H](C)CO)C(=O)c2cc(NC(=O)C3CCCCC3)ccc2O[C@H]1CN(C)Cc1ccc(Cl)c(Cl)c1`?
miR122 inh: inactive; ARNT TACC3 PPI: inactive

What do the screens show for `C[C@H]1CN([C@@H](C)CO)C(=O)c2cccc(NS(C)(=O)=O)c2O[C@H]1CN(C)C(=O)NC1CCCCC1`?
miR122 inh: inactive; ARNT TACC3 PPI: inactive

Results for CC(=O)c1cccc(OCC(=O)Nc2ccccc2N2CCOCC2)c1 ?
CAL PDZ FP-1: inactive; miR122 inh: 93; SR-BI uptake up: inactive; CAL PDZ FP-2: inactive; SR-BI DiI inh: inactive

How did O=S(=O)(NCc1ccccc1)c1ccc(Cl)c(S(=O)(=O)NCc2ccccc2)c1 do in these assays?
CAL PDZ FP-1: inactive; miR122 inh: 106; SR-BI uptake up: inactive; ARNT TACC3 PPI: inactive; CAL PDZ FP-2: inactive; SR-BI DiI inh: inactive

Results for O=C(CSc1nnc(CNC(=O)c2ccccc2F)o1)NC1CCCC1 ?
CAL PDZ FP-1: 37; miR122 inh: inactive; SR-BI uptake up: inactive; ARNT TACC3 PPI: inactive; CAL PDZ FP-2: inactive; SR-BI DiI inh: inactive

What do the screens show for `Cc1ccccc1C(=O)Nc1nnc(-c2ccc(F)cc2)o1`?
miR122 inh: inactive; SR-BI uptake up: inactive; ARNT TACC3 PPI: inactive; CAL PDZ FP-2: inactive; SR-BI DiI inh: inactive

How did O=C(/C=C/c1ccccc1)NC(=S)NNC(=O)c1cccnc1 do in these assays?
CAL PDZ FP-1: inactive; miR122 inh: inactive; SR-BI uptake up: inactive; ARNT TACC3 PPI: inactive; CAL PDZ FP-2: inactive; SR-BI DiI inh: inactive

How did Cc1cccc(NC(=O)c2ccc(OCc3c(C)noc3C)cc2)c1 do in these assays?
CAL PDZ FP-1: inactive; miR122 inh: inactive; SR-BI uptake up: inactive; ARNT TACC3 PPI: inactive; CAL PDZ FP-2: inactive; SR-BI DiI inh: 72.9

Results for Cc1cc(=O)[nH]c(NN=Cc2c(Cl)cccc2Cl)n1 ?
CAL PDZ FP-1: inactive; SR-BI uptake up: inactive; ARNT TACC3 PPI: inactive; CAL PDZ FP-2: inactive; SR-BI DiI inh: inactive

What do the screens show for `COc1cc(NCCCNC(C)C)c2nccc(C)c2c1`?
miR122 inh: inactive; SR-BI uptake up: inactive; ARNT TACC3 PPI: 76.8; CAL PDZ FP-2: inactive; SR-BI DiI inh: inactive

What do the screens show for `O=C(CC1CC1)N1CC[C@H]2[C@H](CO)Nc3ccc(-c4ccccc4)cc3[C@H]21`?
miR122 inh: inactive; ARNT TACC3 PPI: inactive

How did Cc1noc(C)c1S(=O)(=O)Nc1ccc2c(c1)C(=O)N([C@@H](C)CO)C[C@@H](C)[C@@H](CN(C)C(=O)CCC(F)(F)F)OCCCC[C@H](C)O2 do in these assays?
miR122 inh: inactive; ARNT TACC3 PPI: inactive

Results for Nc1nc2c(ncn2-c2ccccc2)c(=O)[nH]1 ?
CAL PDZ FP-1: inactive; miR122 inh: inactive; SR-BI uptake up: inactive; ARNT TACC3 PPI: 46; CAL PDZ FP-2: inactive; SR-BI DiI inh: inactive

How did CC(C)N=c1scc(-c2ccco2)n1/N=C/c1ccc(O)c(O)c1 do in these assays?
miR122 inh: inactive; SR-BI uptake up: inactive; ARNT TACC3 PPI: inactive; CAL PDZ FP-2: inactive; SR-BI DiI inh: inactive

Results for O=[N+]([O-])c1ccc(N/N=C/c2cccc(O)c2O)c(S(=O)(=O)N2CCOCC2)c1 ?
CAL PDZ FP-1: inactive; miR122 inh: inactive; ARNT TACC3 PPI: inactive; CAL PDZ FP-2: inactive

How did CCC(=O)Nc1ccc2c(c1)C(=O)N(C)C[C@H](OC)[C@@H](C)CN(C(=O)C1CC1)[C@H](C)CO2 do in these assays?
ARNT TACC3 PPI: inactive

Results for O=C(Nc1ccc2c(c1)OCCO2)C1CCN(S(=O)(=O)c2ccccc2)CC1 ?
CAL PDZ FP-1: inactive; miR122 inh: 177; SR-BI uptake up: inactive; ARNT TACC3 PPI: inactive; CAL PDZ FP-2: inactive; SR-BI DiI inh: inactive
